Test results published in the EternaBench riboswitch data.

Test system: MS2 coat protein
Assay: apparent Kd, MS2 coat protein; higher = weaker binding; RNA-MaP array; FMN 200 µM where present
Summary of the method: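 SNAP-549-labelled MS2 coat protein, doubled from 0.7 or 1.5 nM to 3 µM, was titrated over designs transcribed by stalled E. coli RNA polymerase on Illumina sequencing-chip clusters. Titrations were run without and then with constant ligand in 100 mM Tris-HCl pH 7.5, 80 mM KCl, 4 mM MgCl2, BSA, DTT, yeast tRNA and Tween-20. The apparent Kd is the median of filtered per-cluster fits to green signal normalised to red-channel RNA signal and control-cluster median Fmax.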

[1] = designed as: ON switch for flavin mononucleotide, no ligand
[2] = ligand present: flavin mononucleotide, designed as: ON switch for flavin mononucleotide
[3] = designed as: OFF switch for flavin mononucleotide, no ligand
[4] = ligand present: flavin mononucleotide, designed as: OFF switch for flavin mononucleotide

Sequence	apparent Kd [1] [nM]	apparent Kd [2] [nM]	apparent Kd [3] [nM]	apparent Kd [4] [nM]
AGAUUUGUACAUGAGGAUCACCCAUGUUAAUAGGUGGUAGUCAGAAGGCAUUGAUAGAGUUUUAAUGAGGAUAUGAAUAUACAG	267	126		
CUGUUCUGUGUAGGAUAUGCAUAUUCCCAUUAUGCAGAAGGACAUGAGGAUCACCCAUGUAUGUUAUUAUCAUGUGUUACAUGC			37.6	146
UUUUUAUAACAAGGAUAUACUAAACAUGAGGAUCACCCAUGUAAUAUUAUGAGUGAGAGAGAGAAGUAGAAGGUGUAUUAUUUU			96	120
AUUUAACCCAGCGGUGCUGAUGCACAUGAGGAUCACCCAUGUAGAAGGCAGCUAGACACUUAAGCUGAGGAUAUACAUGUAAGA			15.6	63.3
CUGUUAUAGAUCCAUUUUUUCAACAUGAGGAUCACCCAUGUGCAGGAUAUCGUGAUUAUUUUCAUCGAGAAGGGCAUAAUCACG			46.6	51
GGGUAAAUCGGAGGAUAUCAUGUAAAUACAUGAGGAUCACCCAUGUCGAUGGAGACAUCGGAGAUUGAGAAGGCCGAUGUACCG	175	9.42		
CUUUUGUUAGGAUAUUAGUAGUAAAUAAAUAAAAUUACUACUGAGAAGGCACAUGAGGAUCACCCAUGUUCCUC			26	31.4
GAAGCAUCCAAUAACAUGAGGAUCACCCAUGUCAAAAGACGGGAGGAUAUUGAUCUGAAGAAGAUCAAGAAGGCCUGGUGCUAA	10.1	7.35		
UUUUUGUGAGGAUAUUAGUAGUAAAUAAAUAAAAUUAUUACUGAGAAGGCACAUGAGGAUCACCCAUGUUCCUU			14.8	68.1
UAUUAAUGCAAGGAUAUGCUAUUAAUUUAUUUUGCAGAAGGUGCAACAUGAGGAUCACCCAUGUUGGAGGGUAU			22	34.3
AAUGAUUGAUGAGGAUAUUGUGGUGAAACACGACGAGAAGGCAUAUGUCACAUGAGGAUCACCCAUGUGAGCUUUGUGGAUAUA			25	28.9
AGGAUGUUAGGAUAUCGGAUAUGCUGGAGGAGGUGGAUUUACGAGAAGGAACAUGAGGAUCACCCAUGUUGGAG			22.5	25.1
ACUGGCUUGCAGAAGGGUGACAUGAGGAUCACCCAUGUAGCGGGCCGGCGUAAAGUCAGCGCGCCACAGGAUAUGCAGGCCUCG	74	45.2		
AGUAAGAUGCAGAAGGUGUUAGCUAGAGCUACGACAUGAGGAUCACCCAUGUACUAAAACCCGUACAAGGAUAUGCAUCUUACA	8.17	6.47		
CAAAUUUGGUAAGGAUAUCCCACAUUAUUCUGACCCGUGCAAGCUACAUGAGGAUCACCCAUGUGGGAGAAGGUGCGUUAAAGA			63	79
AGAUAACAUGUAGGAUAUCGAGGCCUGAGGCCUCGAGAAGGACAUGAGGAUCACCCAUGUAGUUGUACCAUGGAAUCACGCACU			340	645
UUCCAACAUGAGGAUCACCCAUGUCGGAAGCAUUAAGGAUAUGGGCGGCCGGUGGCUGAACCAGAAGGUAAGCCAG	15.3	18.1		
ACAUGAGACUUAGGAUAUGUUGUACCUACAUGUGACAUGAGGAUCACCCAUGUGGUAAGUAUGACACAGAAGGAAGAGAUAUGU	21.4	19.9		
UUGAGGUAAGGAUAUAUUAGGAGCGAAGUUACUUGUUUUUUAUAGAAGGUACAUGAGGAUCACCCAUGUGAAUA			27.7	23.4
CACAGGGCAGGAUAUACGAACAUGUCGCCAGAUGUCAUGGUACAUGAGGAUCACCCAUGUAGAAGGGCGUUGAU			50.5	52.8
CCGUAGAUGGGACAGGAUAUGACUGUCGUCACAUGAGGAUCACCCAUGUCCCGGCAAUGCCACCGUUAGAAGGGUCCCGUCUCGG	14.4	15		
UUAUUUUUACAGAAGGUUUAAUAAUAUGUAUGAGAAGGAUAUGUAACAUGAGGAUCACCCAUGUUUCGUCUAUAUGAGGAUCAU			6.77	7.22
UUGUUAUAUGUAGGAUAUGCAUAUUAUUAUUAUGCAGAAGGACAUGAGGAUCACCCAUGUAUAUUGUUGUUAUAUAUUAUAUAU			24	28.4
AACAAAUAUGAUCAUUAUGUAAGGCAGGAUAUCCCACAUGAGGAUCACCCAUGUACAGUACAUAGGGAGAAGGGCCGAAUGGGA	72	6.8		
UGUAUGGACAGAGGAUAUACGGAUAGGAUCUACUAUCCUCCUUAAAUAACAUGAGGAUCACCCAUGUAGAAGGCUGUCCAUACU			18.6	43.5
GCGUAAUAGAUCCUAUUUAUCUACAUGAGGAUCACCCAUGUGCAGGAUAUGCUAUAAUUUAAUAAGCAGAAGGGCAAUUUCCGC			73.3	159
AUGCUUCACACAGGAUAUACAUGAGGAUCACCCAUGUGUCCACCGUAGCUGACACGAGCUACGCGGUAGAAGGGUGUGAAGCAU			18	33.3
UUGUUAUAUGUAGGAUAUGCGUAUUAUUGUUAUGCAGAAGGACAUGAGGAUCACCCAUGUAUAUUAUUGUUAUAUAUUAUAUAU			25.7	66.5
